The values below come from ChEMBL document CHEMBL1140919, “Structure-based drug design of novel Aurora kinase A inhibitors: structural basis for potency and specificity” (J Med Chem, 2009).

The inhibition is the drop in the measured response relative to a control, in per cent. By IC50 is commonly meant the concentration at which inhibition is half-maximal. Higher therefore signals lower potency.

In test [1] the target is Hepatocyte growth factor receptor (Homo sapiens) (UniProt P08581). Put plainly: Inhibition of cMET at 1 uM relative to control.
The target in test [2] is Aurora kinase A (Homo sapiens) (UniProt O14965). Put plainly: Inhibition of Aurora kinase A Thr288 autophosphorylation in human HCT116 cells by Western blot. It counts as cell-based. The following applies: HCT-116. An outline of the steps: (§1)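 HCT-116 cells, 4 × 10^5 per well, were seeded for 24 h and synchronized with 40 ng/mL nocodazole for 16 h. They were then exposed to compound at 0.625–40 µM for 2 h at 37 °C. Cells were lysed in SDS sample buffer (pH 6.8, 2% SDS) at 95 °C for 10 min, and 50 µg was run on SDS-PAGE. Blots were probed for phospho-Aurora A (Thr288) and phospho-histone H3 (Ser10) with HRP detection.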
Aurora kinase A (Homo sapiens), sequence (O14965 whole entry): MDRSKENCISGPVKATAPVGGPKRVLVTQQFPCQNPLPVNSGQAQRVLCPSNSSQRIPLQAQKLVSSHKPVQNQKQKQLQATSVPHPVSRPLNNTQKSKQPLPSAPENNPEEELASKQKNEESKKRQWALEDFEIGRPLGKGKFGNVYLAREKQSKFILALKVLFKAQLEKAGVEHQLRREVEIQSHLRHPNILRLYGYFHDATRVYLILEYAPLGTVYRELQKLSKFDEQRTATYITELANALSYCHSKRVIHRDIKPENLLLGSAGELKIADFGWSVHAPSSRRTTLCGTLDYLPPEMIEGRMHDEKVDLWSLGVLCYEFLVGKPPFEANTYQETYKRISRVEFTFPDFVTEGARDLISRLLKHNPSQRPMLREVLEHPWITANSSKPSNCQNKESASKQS
For orientation: A western blot detects proteins with antibodies after separation by electrophoresis.

The target of test [3] is Receptor tyrosine-protein kinase erbB-2 (Homo sapiens) (UniProt P04626). Put plainly: Inhibition of ERBB2 at 1 uM relative to control.
The target of test [4] is Insulin-like growth factor 1 receptor (Homo sapiens) (UniProt P08069). Put plainly: Inhibition of IGF1R at 1 uM relative to control.
Test [5] deals with Inhibitor of nuclear factor kappa-B kinase subunit epsilon (Homo sapiens) (UniProt Q14164). Put plainly: Inhibition of IKK epsilon at 1 uM relative to control.
Test [6] addresses Vascular endothelial growth factor receptor 1 (Homo sapiens) (UniProt P17948). Put plainly: Inhibition of FLT1 at 1 uM relative to control.
The target of test [7] is Proto-oncogene tyrosine-protein kinase Src (Homo sapiens) (UniProt P12931). Put plainly: Inhibition of SRC at 1 uM relative to control.
Test [8] has as its target ALK tyrosine kinase receptor (Homo sapiens) (UniProt Q9UM73). Put plainly: Inhibition of ALK at 1 uM relative to control.
The target of test [9] is Proto-oncogene tyrosine-protein kinase receptor Ret (Homo sapiens) (UniProt P07949). Put plainly: Inhibition of RET at 1 uM relative to control.
The test system of test [10] is RAF proto-oncogene serine/threonine-protein kinase (Homo sapiens), P04049 [Y340D,Y341D]. Put plainly: Inhibition of cRaf Y340D/Y341D mutant at 1 uM relative to control.
RAF proto-oncogene serine/threonine-protein kinase (Homo sapiens), P04049 [Y340D,Y341D], sequence (P04049 whole entry Y340D/Y341D): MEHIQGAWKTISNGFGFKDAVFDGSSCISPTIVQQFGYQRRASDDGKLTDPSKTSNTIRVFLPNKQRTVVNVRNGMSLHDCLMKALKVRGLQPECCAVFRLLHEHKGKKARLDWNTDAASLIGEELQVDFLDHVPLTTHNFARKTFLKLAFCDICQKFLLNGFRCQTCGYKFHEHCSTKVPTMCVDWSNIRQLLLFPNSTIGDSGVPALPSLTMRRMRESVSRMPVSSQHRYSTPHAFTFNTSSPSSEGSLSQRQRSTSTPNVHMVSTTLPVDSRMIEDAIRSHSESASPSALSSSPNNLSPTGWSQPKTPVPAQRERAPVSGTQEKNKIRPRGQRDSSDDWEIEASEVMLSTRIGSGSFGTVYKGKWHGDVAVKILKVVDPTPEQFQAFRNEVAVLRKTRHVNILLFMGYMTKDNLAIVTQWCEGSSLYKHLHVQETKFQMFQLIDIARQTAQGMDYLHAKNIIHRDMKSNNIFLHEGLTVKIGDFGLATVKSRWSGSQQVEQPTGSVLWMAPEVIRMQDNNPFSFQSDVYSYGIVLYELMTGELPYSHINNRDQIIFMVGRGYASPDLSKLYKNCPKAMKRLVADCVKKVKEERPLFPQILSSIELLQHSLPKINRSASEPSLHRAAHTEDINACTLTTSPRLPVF
The target of test [11] is High affinity nerve growth factor receptor (Homo sapiens) (UniProt P04629). Put plainly: Inhibition of NTRK1 at 1 uM relative to control.
High affinity nerve growth factor receptor (Homo sapiens), sequence (P04629 33-796 limits assumed): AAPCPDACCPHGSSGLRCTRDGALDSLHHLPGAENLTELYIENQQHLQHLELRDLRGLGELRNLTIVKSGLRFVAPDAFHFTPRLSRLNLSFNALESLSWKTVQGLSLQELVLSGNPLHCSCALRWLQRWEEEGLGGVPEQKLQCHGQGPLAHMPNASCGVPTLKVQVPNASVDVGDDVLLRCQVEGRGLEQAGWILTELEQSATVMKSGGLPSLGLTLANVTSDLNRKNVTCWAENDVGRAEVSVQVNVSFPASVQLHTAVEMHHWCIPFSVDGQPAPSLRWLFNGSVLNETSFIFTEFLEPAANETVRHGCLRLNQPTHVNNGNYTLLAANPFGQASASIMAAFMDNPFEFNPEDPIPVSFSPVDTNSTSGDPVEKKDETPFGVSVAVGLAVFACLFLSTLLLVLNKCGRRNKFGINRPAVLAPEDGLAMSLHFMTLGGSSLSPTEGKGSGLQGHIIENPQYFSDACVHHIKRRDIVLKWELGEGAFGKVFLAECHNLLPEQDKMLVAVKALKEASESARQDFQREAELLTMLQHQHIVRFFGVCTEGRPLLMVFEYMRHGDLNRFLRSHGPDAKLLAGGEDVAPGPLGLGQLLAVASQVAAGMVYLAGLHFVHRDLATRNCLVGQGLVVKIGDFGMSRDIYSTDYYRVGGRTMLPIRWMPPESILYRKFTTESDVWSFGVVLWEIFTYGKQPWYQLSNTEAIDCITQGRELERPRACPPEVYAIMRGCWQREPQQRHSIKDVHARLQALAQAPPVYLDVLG
Test [12] deals with Cyclin-dependent kinase 2 (Homo sapiens) (UniProt P24941). Put plainly: Inhibition of CDK2/Cyclin A at 1 uM relative to control.
In test [13] the target is Tyrosine-protein kinase ABL1 (Homo sapiens) (UniProt P00519). Put plainly: Inhibition of ABL1 at 1 uM relative to control.
For test [14], the target named is RAC-alpha serine/threonine-protein kinase (Homo sapiens) (UniProt P31749). Put plainly: Inhibition of AKT1 at 1 uM relative to control.
The target in test [15] is Phosphatidylinositol 4,5-bisphosphate 3-kinase catalytic subunit gamma isoform (Homo sapiens) (UniProt P48736). Put plainly: Inhibition of PIK3CG at 1 uM relative to control.
Test [16] concerns the target 5'-AMP-activated protein kinase catalytic subunit alpha-1 (Homo sapiens) (UniProt Q13131). Put plainly: Inhibition of AMPK alpha-1/beta-1/gamma-1 at 1 uM relative to control.
The target in test [17] is Mitogen-activated protein kinase 14 (Homo sapiens) (UniProt Q16539). Put plainly: Inhibition of MAPK14 at 1 uM relative to control.
Test [18] addresses Tyrosine-protein kinase JAK2 (Homo sapiens) (UniProt O60674). Put plainly: Inhibition of JAK2 at 1 uM relative to control.
Test [19] concerns the target 3-phosphoinositide-dependent protein kinase 1 (Homo sapiens) (UniProt O15530). Put plainly: Inhibition of PDK1 at 1 uM relative to control.
For test [20], the target named is Aurora kinase C (Homo sapiens) (UniProt Q9UQB9). Put plainly: Inhibition of AURKC at 1 uM relative to control.
Aurora kinase C (Homo sapiens), sequence (Q9UQB9 whole entry): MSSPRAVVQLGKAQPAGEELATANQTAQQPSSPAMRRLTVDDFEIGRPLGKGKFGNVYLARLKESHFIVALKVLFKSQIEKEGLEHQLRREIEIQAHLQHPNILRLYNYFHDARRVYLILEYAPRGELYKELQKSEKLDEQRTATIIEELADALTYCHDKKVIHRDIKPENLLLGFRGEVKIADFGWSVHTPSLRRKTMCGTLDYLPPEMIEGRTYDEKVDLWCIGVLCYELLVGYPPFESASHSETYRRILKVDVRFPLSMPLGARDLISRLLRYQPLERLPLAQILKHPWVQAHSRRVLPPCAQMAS
Test [21] concerns the target Glycogen synthase kinase-3 beta (Homo sapiens) (UniProt P49841). Put plainly: Inhibition of GSK3-beta at 1 uM relative to control.
The target in test [22] is Ephrin type-A receptor 1 (Homo sapiens) (UniProt P21709). Put plainly: Inhibition of EPHA1 at 1 uM relative to control.
Test [23] concerns the target Aurora kinase B (Homo sapiens) (UniProt Q96GD4). Put plainly: Inhibition of AURKB at 1 uM relative to control.
Test [24] has as its target Serine/threonine-protein kinase mTOR (Homo sapiens) (UniProt P42345). Put plainly: Inhibition of FRAP1 at 1 uM relative to control.
The target in test [25] is Serine/threonine-protein kinase Chk1 (Homo sapiens) (UniProt O14757). Put plainly: Inhibition of CHK1 at 1 uM relative to control.
In test [26] the target is Mast/stem cell growth factor receptor Kit (Homo sapiens) (UniProt P10721). Put plainly: Inhibition of KIT at 1 uM relative to control.
Test [27] deals with Angiopoietin-1 receptor (Homo sapiens) (UniProt Q02763). Put plainly: Inhibition of TEK at 1 uM relative to control.
Test [28] concerns the target Aurora kinase B (Homo sapiens) (UniProt Q96GD4). Put plainly: Inhibition of Aurora kinase B in human HCT116 cells assessed as reduced phosphorylated histone H3 levels by Western blot. It counts as cell-based. The following applies: HCT-116. An outline of the steps: as §1
The target in test [29] is Aurora kinase A (Homo sapiens) (UniProt O14965). Put plainly: Inhibition of AURKA at 1 uM relative to control.
The target in test [30] is Receptor-type tyrosine-protein kinase FLT3 (Homo sapiens) (UniProt P36888). Put plainly: Inhibition of FLT3 at 1 uM relative to control.
For test [31], the target named is Serine/threonine-protein kinase PLK1 (Homo sapiens) (UniProt P53350). Put plainly: Inhibition of PLK1 at 1 uM relative to control.
Test [32] has as its target Epidermal growth factor receptor (Homo sapiens) (UniProt P00533). Put plainly: Inhibition of EGFR at 1 uM relative to control.
The subject of test [33] is T1, Aurora kinase A (Homo sapiens), O14965 [T288D].
T1 sequence (whole entry): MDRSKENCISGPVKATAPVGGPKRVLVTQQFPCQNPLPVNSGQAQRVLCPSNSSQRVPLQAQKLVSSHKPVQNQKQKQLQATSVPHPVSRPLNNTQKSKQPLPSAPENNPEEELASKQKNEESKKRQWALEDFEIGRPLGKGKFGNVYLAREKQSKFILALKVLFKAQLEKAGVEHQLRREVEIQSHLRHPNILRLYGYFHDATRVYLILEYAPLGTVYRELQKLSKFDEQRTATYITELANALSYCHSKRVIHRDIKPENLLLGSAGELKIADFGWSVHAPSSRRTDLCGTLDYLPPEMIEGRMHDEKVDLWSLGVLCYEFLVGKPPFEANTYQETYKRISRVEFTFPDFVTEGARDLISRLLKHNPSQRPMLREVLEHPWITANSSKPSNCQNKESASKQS
Put plainly: Inhibition of Aurora kinase A T288D mutant expressed in Escherichia coli BL21 DE3 at 10 uM.

In test [34] the target is Aurora kinase A (Homo sapiens, UniProt O14965, T288D). Put plainly: Inhibition of Aurora kinase A T288D mutant expressed in Escherichia coli BL21 DE3.

Aurora kinase B (Homo sapiens), sequence (Q96GD4 whole entry): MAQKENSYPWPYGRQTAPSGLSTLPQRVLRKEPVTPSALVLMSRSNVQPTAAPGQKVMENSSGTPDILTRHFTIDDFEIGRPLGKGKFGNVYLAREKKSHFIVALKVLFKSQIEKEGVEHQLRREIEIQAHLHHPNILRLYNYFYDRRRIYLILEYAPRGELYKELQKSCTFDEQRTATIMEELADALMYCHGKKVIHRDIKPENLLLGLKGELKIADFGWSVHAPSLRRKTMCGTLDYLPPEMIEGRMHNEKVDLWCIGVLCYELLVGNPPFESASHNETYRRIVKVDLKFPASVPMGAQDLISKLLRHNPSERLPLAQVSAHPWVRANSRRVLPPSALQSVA
5'-AMP-activated protein kinase catalytic subunit alpha-1 (Homo sapiens), sequence (Q13131 whole entry, looked up): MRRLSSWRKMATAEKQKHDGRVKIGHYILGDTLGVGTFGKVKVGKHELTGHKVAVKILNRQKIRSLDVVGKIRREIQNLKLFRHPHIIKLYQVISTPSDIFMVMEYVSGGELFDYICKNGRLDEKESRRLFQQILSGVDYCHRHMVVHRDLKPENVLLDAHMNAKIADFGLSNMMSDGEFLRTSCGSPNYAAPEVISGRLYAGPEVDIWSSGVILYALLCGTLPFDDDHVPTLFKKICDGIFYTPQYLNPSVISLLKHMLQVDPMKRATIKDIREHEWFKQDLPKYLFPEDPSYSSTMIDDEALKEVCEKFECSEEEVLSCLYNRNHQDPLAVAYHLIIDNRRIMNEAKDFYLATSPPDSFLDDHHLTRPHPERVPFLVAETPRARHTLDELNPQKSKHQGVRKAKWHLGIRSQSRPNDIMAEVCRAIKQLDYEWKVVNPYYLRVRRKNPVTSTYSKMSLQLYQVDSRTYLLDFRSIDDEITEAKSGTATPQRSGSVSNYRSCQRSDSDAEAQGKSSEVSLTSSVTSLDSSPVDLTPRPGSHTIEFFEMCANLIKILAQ
Vascular endothelial growth factor receptor 1 (Homo sapiens), sequence (P17948 whole entry): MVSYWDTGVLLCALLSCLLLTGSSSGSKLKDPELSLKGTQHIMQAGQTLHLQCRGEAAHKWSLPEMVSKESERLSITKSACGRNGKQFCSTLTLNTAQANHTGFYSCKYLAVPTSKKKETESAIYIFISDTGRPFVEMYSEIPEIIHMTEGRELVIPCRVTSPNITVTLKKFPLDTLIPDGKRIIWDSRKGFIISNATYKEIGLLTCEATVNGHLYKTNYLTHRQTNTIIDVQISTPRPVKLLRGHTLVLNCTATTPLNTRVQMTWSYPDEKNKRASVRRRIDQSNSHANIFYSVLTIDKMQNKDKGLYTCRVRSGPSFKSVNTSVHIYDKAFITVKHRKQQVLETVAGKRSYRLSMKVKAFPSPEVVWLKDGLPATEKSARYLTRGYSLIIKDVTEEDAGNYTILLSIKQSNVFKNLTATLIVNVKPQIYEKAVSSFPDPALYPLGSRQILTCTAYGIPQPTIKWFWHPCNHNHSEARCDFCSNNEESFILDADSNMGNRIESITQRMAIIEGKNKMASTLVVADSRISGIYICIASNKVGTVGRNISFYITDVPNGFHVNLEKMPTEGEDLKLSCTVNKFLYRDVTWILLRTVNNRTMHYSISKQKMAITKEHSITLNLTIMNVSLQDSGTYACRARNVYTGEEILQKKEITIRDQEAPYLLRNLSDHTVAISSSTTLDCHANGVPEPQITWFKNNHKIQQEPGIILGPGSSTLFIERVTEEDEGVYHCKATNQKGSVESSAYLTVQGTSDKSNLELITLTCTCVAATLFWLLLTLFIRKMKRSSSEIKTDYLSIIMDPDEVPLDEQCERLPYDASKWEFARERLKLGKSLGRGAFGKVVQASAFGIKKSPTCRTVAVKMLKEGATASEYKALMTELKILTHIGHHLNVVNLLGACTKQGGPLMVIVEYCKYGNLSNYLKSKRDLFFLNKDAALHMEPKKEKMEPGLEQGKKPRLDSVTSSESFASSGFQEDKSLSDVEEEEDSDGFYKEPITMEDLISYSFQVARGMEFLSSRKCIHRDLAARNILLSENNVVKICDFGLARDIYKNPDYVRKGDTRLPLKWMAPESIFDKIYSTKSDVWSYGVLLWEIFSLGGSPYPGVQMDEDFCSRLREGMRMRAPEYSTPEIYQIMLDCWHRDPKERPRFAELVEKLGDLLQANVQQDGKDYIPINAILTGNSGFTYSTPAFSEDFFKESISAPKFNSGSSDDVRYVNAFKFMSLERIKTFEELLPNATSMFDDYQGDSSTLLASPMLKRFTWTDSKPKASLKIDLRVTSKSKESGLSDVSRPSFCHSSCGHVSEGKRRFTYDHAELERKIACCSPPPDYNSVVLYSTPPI
Glycogen synthase kinase-3 beta (Homo sapiens), sequence (P49841 whole entry, looked up): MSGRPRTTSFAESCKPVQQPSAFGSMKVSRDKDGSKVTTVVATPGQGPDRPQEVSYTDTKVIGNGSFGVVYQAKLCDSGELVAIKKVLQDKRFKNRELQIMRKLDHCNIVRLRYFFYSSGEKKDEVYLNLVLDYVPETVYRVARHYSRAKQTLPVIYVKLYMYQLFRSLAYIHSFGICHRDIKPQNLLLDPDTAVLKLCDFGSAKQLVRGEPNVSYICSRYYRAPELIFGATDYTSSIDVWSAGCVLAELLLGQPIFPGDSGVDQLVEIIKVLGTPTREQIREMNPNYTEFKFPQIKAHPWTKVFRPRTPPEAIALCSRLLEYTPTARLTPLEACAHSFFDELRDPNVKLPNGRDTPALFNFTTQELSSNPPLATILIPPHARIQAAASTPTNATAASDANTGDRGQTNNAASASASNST

Turning to `COc1ccc(/C=N/Nc2[nH]nc(C)c2C(=O)Nc2cccc(NC(C)=O)c2)cc1`, the inhibition in test [1] was 19%; in test [3], 26%; in test [4], 11%; in test [5], -8%; in test [6] it was 27%; in test [7], 33%. Moreover, the inhibition in test [8] is 1%; in test [9], 76%; in test [10], -1%; in test [11], 66%; in test [12], 48%; in test [13], 17%. In addition, the inhibition in [14] was 13%; in test [15], -3%; in test [16], 31%; in test [17] it was 19%; in [18], 56%; in test [19], 17%. The inhibition is 45% in test [20]; 32% in [21]; 51% in test [22]; 36% in [23]; -6% in [24]; 21% in test [25]. The inhibition was determined as 61% in test [26]; 4% in test [27]; 91% in [29]; 48% in [30]; 11% in test [31]; 8% in [32]. Also, the Activity result in test [2] and in test [28] was “Dose-dependent effect” throughout.
Consider `CCOC(=O)c1c(C)n[nH]c1N/N=C/c1ccccc1`, for which, in [33], the inhibition is 16.4%.
For the molecule `COc1ccc(/C=N/Nc2[nH]nc(C)c2C(=O)Nc2ccc(NC(C)=O)cc2)cc1`, the half-maximal inhibitory concentration (IC50) in test [34] stood at 719 nM.
Still for that read-out and setting: the figure for `COc1ccc(/C=N/Nc2[nH]nc(C)c2C(=O)Nc2ccc(N(C)C)cc2)cc1` is 1570 nM.
As to `CCOC(=O)c1c(C)n[nH]c1N/N=C(\C)c1ccc(OC)cc1`, the inhibition in test [33] was determined as 18.2%.
For the molecule `CCOC(=O)c1c(C)n[nH]c1N/N=C/c1ccc(N2CCN(C)CC2)cc1`, the inhibition in test [33] came to 41%.
In [34], `COc1ccc(/C=N/Nc2[nH]nc(C)c2C(=O)Nc2cccc(OC)c2)cc1` yielded an IC50 of 449 nM.
On the same count and under the same terms, then `COc1ccc(/C=N/Nc2[nH]nc(C)c2C(=O)NCCc2c[nH]c3ccccc23)cc1`, with 1070 nM.
The same measure, in the same setting: the figure for `COc1ccc(/C=N/Nc2[nH]nc(C)c2C(=O)NCCCc2ccccc2)cc1` is 1940 nM.
Turning to `CCOC(=O)c1c(C)n[nH]c1N/N=C/c1ccc(F)cc1`, the inhibition in test [33] worked out at 36.5%.
`COc1ccc(/C=N/Nc2[nH]nc(C)c2C(=O)NCCc2c[nH]cn2)cc1`: in test [34], the IC50 was determined as 1940 nM.
For the molecule `COc1ccc(/C=N/Nc2[nH]nc(C)c2C(=O)N(C)c2ccccc2)cc1`, in [34], the IC50 was more than 50000 nM.
As to `COc1ccc(/C=N/Nc2[nH]nc(C)c2C(=O)NCCc2ccccc2)cc1`, the half-inhibitory concentration (IC50) in [34] came out at 1350 nM.
For `CCOC(=O)c1c(C)n[nH]c1N/N=C/c1ccc(-c2ccccc2)cc1`, the inhibition in test [33] was determined as 27.5%.
In test [34], `COc1ccc(/C=N/Nc2[nH]nc(C)c2C(=O)NCCc2cccc(OC)c2)cc1` registered an IC50 of 2900 nM.
For `COc1ccc(/C=N/Nc2[nH]nc(C)c2C(=O)Nc2ccc(F)cc2)cc1`, the IC50 in test [34] turned out to be 1450 nM.
`COc1ccc(/C=N/Nc2[nH]nc(C)c2C(=O)Nc2ccc(OC)cc2)cc1` had an IC50 in test [34] of 460 nM. Against the preceding molecule, the IC50 is about 3.2-fold lower.
For `CCOC(=O)c1c(C)n[nH]c1N/N=C/c1cccc2[nH]ccc12`, the IC50 in test [34] is 13700 nM. Besides, the inhibition in test [33] worked out at 50.3%.
Consider `COc1ccc(/C=N/Nc2[nH]nc(C)c2C(=O)NCc2cccc(OC)c2)cc1`, for which the IC50 in [34] was found to be 838 nM.
`COc1ccc(/C=N/Nc2[nH]nc(C)c2C(=O)N(C)Cc2ccccc2)cc1` displayed an IC50 in test [34] of more than 50000 nM.
Still for that read-out and setting: then `COc1ccc(/C=N/Nc2[nH]nc(C)c2C(=O)NCc2cccc(NC(C)=O)c2)cc1`, with 1750 nM; and `COc1ccc(/C=N/Nc2[nH]nc(C)c2C(=O)Nc2ccccc2OC)cc1`, with 1090 nM.
For `COc1ccc(/C=N/Nc2[nH]nc(C)c2C(=O)OCc2ccccc2)cc1`, in [34], it took 5250 nM to reach half-maximal inhibition (IC50).
The molecule `COc1ccc(/C=N/Nc2[nH]nc(C)c2C(=O)NCCc2ccc(OC)cc2)cc1` gave an IC50 in test [34] of 1580 nM.
Still for that read-out and setting: then `COc1ccc(/C=N/Nc2[nH]nc(C)c2C(=O)NCCc2cccnc2)cc1`, with 1480 nM; and `COc1ccc(/C=N/Nc2[nH]nc(C)c2C(=O)NCc2ccccc2)cc1`, with 1580 nM; and `COc1ccc(/C=N/Nc2[nH]nc(C)c2C(=O)Nc2ccc(OC)c(OC)c2)cc1`, with 960 nM.
`CCOC(=O)c1c(C)n[nH]c1N/N=C/c1ccc2[nH]ccc2c1` registered an IC50 in test [34] of 11500 nM. In test [33], the inhibition amounted to 50%.
Molecule `COc1ccc(/C=N/Nc2[nH]nc(C)c2C(=O)NCc2ccc(OC)cc2)cc1` came in with a half-inhibitory concentration (IC50) in test [34] of 1620 nM.
In test [34], `CCOC(=O)c1c(C)n[nH]c1N/N=C/c1ccc(OC)cc1` registered a half-maximal inhibitory concentration (IC50) of 15100 nM. Besides, the inhibition in [33] was found to be 33.9%.
In turn, `COc1ccc(/C=N/Nc2[nH]nc(C)c2C(=O)Nc2ccccc2)cc1` displayed a half-inhibitory concentration (IC50) in test [34] of 804 nM.
Take `CCOC(=O)c1c(C)n[nH]c1N/N=C/Cc1ccccc1`: the inhibition in test [33] was 3.6%.
